This is an account of results in ChEMBL document CHEMBL1141776, “Gymnoascolides A-C: aromatic butenolides from an Australian isolate of the soil ascomycete Gymnoascus reessii” (2005).

One assay has as its system Bacillus subtilis. Put plainly: Antibacterial activity against Bacillus subtilis. Type of assay: functional, organism-based.
For the next assay, the system named is NS1. Put plainly: Cytotoxicity against mouse NS1 cells. Type of assay: functional, cell-based.
Assay [1] concerns Haemonchus contortus (nematode). Put plainly: Nematicidal activity against Haemonchus contortus.
A further assay deals with Parastagonospora nodorum. Put plainly: Antifungal activity against Septoria nodorum after 48 hrs by agar-based microtiter plate assay. It is filed as functional. The gist of the method:
(§1)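 Agar-based microtiter plate assay: spores (20 000 sp/well) applied to potato dextrose agar in wells containing serial 2-fold dilutions of test compound. Plates incubated at 24 °C; fungal growth assessed qualitatively at 48 h.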

In assay [2] the test system is Candida albicans. Put plainly: Antifungal activity against Candida albicans after 48 hrs by agar-based microtiter plate assay. Type of assay: functional. The gist of the method: as §1
The subject of assay [3] is Candida albicans. In words: Antifungal activity against Candida albicans up to […] after 48 hrs by agar-based microtiter plate assay. It is filed as functional, organism-based. The gist of the method: as §1

The structures appear in SMILES notation. Active and inactive are the calls of the source. No cut-off for these calls is given here.

`CO[C@@H]1OC(=O)C(c2ccccc2)=C1C(O)c1ccccc1` (stereo partly specified): the result (in the assay with Bacillus subtilis; with NS1; in assay [1]) was inactive.
For `CO[C@H]1OC(=O)C(c2ccccc2)=C1C(O)c1ccccc1` (stereo partly specified), the outcome (in the assay on Bacillus subtilis; in the assay on NS1; in assay [1]) was inactive.
As to `C[C@@H]1[C@H](O)[C@@H](C)/C=C/C=C/C=C/C=C/C=C/C=C/C=C/[C@H](O[C@@H]2O[C@H](C)[C@@H](O)[C@H](N)[C@@H]2O)C[C@@H]2O[C@](O)(C[C@@H](O)C[C@@H](O)[C@H](O)CC[C@@H](O)C[C@@H](O)CC(=O)O[C@H]1C)C[C@H](O)[C@H]2C(=O)O` [AMPHOTERICIN B], the LD99 in the assay with Parastagonospora nodorum and in the assay with Candida albicans [2] was 0.0031 mg/mL in each case.
On to `CCCC[C@H]1C(=O)O[C@H](C)[C@H](NC(=O)c2cccc(NC=O)c2O)C(=O)O[C@@H](C)[C@@H]1OC(=O)CC(C)C` [ANTIMYCIN A3], for which the results for the LD99 in the assay on Parastagonospora nodorum and in the assay on Candida albicans [2] were 0.0002 mg/mL and 0.05 mg/mL, respectively.
Consider `CN(CC[C@H](N)CC(=O)N[C@@H]1C=C[C@@H](n2ccc(N)nc2=O)O[C@H]1C(=O)O)C(=N)N.Cl` [BLASTICIDIN S HCL], for which the LD99 in the assay with Parastagonospora nodorum was 0.0016 mg/mL; in the assay on Candida albicans [2], 0.00039 mg/mL.
The compound `C[C@@H]1C[C@@H]([C@H](O)CC2CC(=O)NC(=O)C2)C(=O)[C@@H](C)C1` [CYCLOHEXIMIDE] showed an LD99 with Parastagonospora nodorum of 0.0063 mg/mL. In addition, in the assay with Candida albicans [3], the result was inactive.
In the assay with Parastagonospora nodorum, `O=C1OCC(Cc2ccccc2)=C1c1ccccc1` [GYMNOASCOLIDE A] gave an LD99 of 0.013 mg/mL. Moreover, the outcome (in the assay on Candida albicans [3]; with Bacillus subtilis; with NS1; in assay [1]) was inactive.
As to `C[C@@H]1C[C@H]2O[C@@H]2/C=C\C=C\C(=O)Cc2c(Cl)c(O)cc(O)c2C(=O)O1` [RADICICOL], the LD99 in the assay on Parastagonospora nodorum and with Candida albicans [2] was 0.012 mg/mL each time.
